Test results reported in ChEMBL document CHEMBL4402564, “Synthetic Lethality in Pancreatic Cancer: Discovery of a New RAD51-BRCA2 Small Molecule Disruptor That Inhibits Homologous Recombination and Synergizes with Olaparib” (J Med Chem, 2020).
Active and inactive are the calls of the source. The calls are words filed in the database; no cut-off is given here.

molecular target: T1, DNA repair protein RAD51 homolog 1 (Homo sapiens, UniProt Q06609); experiment: Inhibition of biotinylated BRC4 peptide binding to His-tagged human RAD51 expressed in Escherichia coli Rosetta(DE3) pLysS cells assessed as BRC4-RAD51 protein -protein interaction by competitive ELISA
T1 sequence (Q06609 whole entry): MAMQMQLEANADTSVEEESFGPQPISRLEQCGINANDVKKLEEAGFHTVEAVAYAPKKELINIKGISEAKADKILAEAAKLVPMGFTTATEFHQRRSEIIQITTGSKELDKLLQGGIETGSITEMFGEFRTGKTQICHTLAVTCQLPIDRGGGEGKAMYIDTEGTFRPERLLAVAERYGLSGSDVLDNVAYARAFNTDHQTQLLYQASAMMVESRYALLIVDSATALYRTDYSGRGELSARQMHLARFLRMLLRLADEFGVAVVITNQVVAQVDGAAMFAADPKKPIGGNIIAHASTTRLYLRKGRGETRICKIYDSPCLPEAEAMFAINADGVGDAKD
In short: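 Biotinylated BRC4 peptide coated onto wells, washed with PBS/0.05% Tween-20, blocked with 1% BSA/PBST, then hybridized overnight with human RAD51. Compounds tested at 0.01–100 μM in triplicate with 1% DMSO constant. Bound RAD51 detected with anti-RAD51 and HRP secondary antibody, TMB colorimetric signal quenched with 1 M HCl. EC50 ± SD reported.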

Structure (SMILES) | EC50
O=C(O)CCC(=O)N1N=C(c2c(O)nc3ccc(Cl)cc3c2-c2ccccc2)CC1c1ccco1 (racemic) | Not Active
COc1ccc(C2CC(c3c(O)nc4ccc(Cl)cc4c3-c3ccccc3)=NN2C(=O)CCC(=O)O)cc1 (racemic) | Not Active
CC(C)(C)c1ccc(C2CC(c3c(-c4ccccc4)c4cc(Cl)ccc4[nH]c3=O)=NN2C(=O)CCC(=O)O)cc1 (racemic) | Not Active
NCCC(=O)N1N=C(c2c(-c3ccccc3)c3cc(Cl)ccc3[nH]c2=O)CC1c1ccc(F)cc1 (racemic) | Not Active
CC(=O)N1N=C(c2c(-c3ccccc3)c3cc(Cl)ccc3[nH]c2=O)CC1c1ccco1 (racemic) | Not Active
CC(=O)N1N=C(c2c(-c3ccccc3)c3cc(Cl)ccc3[nH]c2=O)CC1c1ccc(C(F)(F)F)cc1 (racemic) | Not Active
NC(=O)CCC(=O)N1N=C(c2c(-c3ccccc3)c3cc(Cl)ccc3[nH]c2=O)CC1c1ccc(F)cc1 (racemic) | Not Active
CCCn1ncc2cc(C3CC(c4c(-c5ccccc5)c5cc(Cl)ccc5[nH]c4=O)=NN3C(=O)CCC(=O)O)ccc21 (racemic) | Not Active
COc1ccc(C2CC(c3c(-c4ccccc4)c4ccccc4[nH]c3=O)=NN2C(=O)CCC(=O)O)cc1 (racemic) | Not Active
COc1ccc(C2CC(c3c(-c4ccccc4)c4cc(Cl)ccc4[nH]c3=O)=NN2C(=O)CCC(=O)O)cc1F (racemic) | Not Active
O=C(O)CCC(=O)N1N=C(c2c(-c3ccccc3)c3ccccc3[nH]c2=O)CC1c1ccc(C(F)(F)F)cc1 (racemic) | Not Active
O=C(O)CCC(=O)N1N=C(c2c(-c3ccccc3)c3ccccc3[nH]c2=O)CC1c1ccc(Br)cc1 (racemic) | Not Active
O=C(O)CCC(=O)N1N=C(c2c(-c3ccccc3)c3ccccc3[nH]c2=O)CC1c1ccc(Cl)cc1 (racemic) | Not Active
O=C(O)CCC(=O)N1N=C(c2c(-c3ccccc3)c3cc(Cl)ccc3[nH]c2=O)CC1c1ccc2c(cnn2C2CCCCC2)c1 (racemic) | Not Active
O=C(O)CCC(=O)N1N=C(c2c(-c3ccccc3)c3cc(Cl)ccc3[nH]c2=O)CC1c1ccc2nn(C3CCCCC3)cc2c1 (racemic) | Not Active
COC(=O)CCC(=O)N1N=C(c2c(-c3ccccc3)c3cc(Cl)ccc3[nH]c2=O)CC1c1ccc(F)cc1 (racemic) | Not Active
O=C(O)CCC(=O)N1N=C(c2c(-c3ccccc3)c3ccccc3[nH]c2=O)CC1c1ccc(F)cc1 (racemic) | Not Active
O=C(O)CCC(=O)N1N=C(c2c(-c3ccccc3)c3ccccc3[nH]c2=O)CC1c1cccc(Br)c1 (racemic) | Not Active
CCCn1cc2cc(C3CC(c4c(-c5ccccc5)c5cc(Cl)ccc5[nH]c4=O)=NN3C(=O)CCC(=O)O)ccc2n1 (racemic) | Not Active
CS(=O)(=O)NCCC(=O)N1N=C(c2c(-c3ccccc3)c3cc(Cl)ccc3[nH]c2=O)CC1c1ccc(F)cc1 (racemic) | Not Active

system: BXPC-3; experiment: Antiproliferative activity against human BxPC3 cells at 5 uM after 72 hrs in presence of olaparib by CellTiter-Glo luminescent cell viability assay; format: functional, cell-based
In short: (§1)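 BxPC-3 cells grown in RPMI 1640 with 10% FBS, penicillin/streptomycin and 2 mM glutamine. Disruptor given alone or with 10 μM olaparib in medium containing 0.6% DMSO, with the same DMSO in controls. Viability read at 72 h, measured alongside cell death.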

Structure (SMILES) | Activity
Cn1ccc2cc(C3CC(c4c(-c5ccccc5)c5cc(Cl)ccc5[nH]c4=O)=NN3C(=O)CCC(=O)O)ccc21 (racemic) | inactive

system: CAPAN-1; experiment: Induction of DNA damage in BRCA2 defective human Capan1 cells assessed as increase in gamma-H2AX labelling […] hrs by immunofluorescence microscopic analysis; format: functional, cell-based
In short: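 Cells exposed 48 h to 20 μM disruptor alone or with 10 μM olaparib, in medium with 0.6% DMSO. Nuclear γ-H2AX foci visualized by immunofluorescence and percentage of labeled nuclei scored. BxPC-3 (functional BRCA2) and Capan-1 (BRCA2-defective) cultures in RPMI 1640 with 10% FBS.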

Structure (SMILES) | Activity
O=C(c1cc(Cc2n[nH]c(=O)c3ccccc23)ccc1F)N1CCN(C(=O)C2CC2)CC1 | Active

molecular target: T2, DNA repair protein RAD51 homolog 1 (Homo sapiens) (UniProt Q06609); experiment: Inhibition of RAD51 interaction in human BxPC3 cells assessed as inhibition of homologous recombination incubated for 5 hrs by RT-PCR analysis; format: cell-based
T2 sequence (whole entry): T1 sequence (Q06609 whole entry)
In short: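 Commercial two-plasmid recombination assay in BxPC-3 cells, with compound applied at different doses for 5 h simultaneously with plasmid transfection. Tested up to 40 μM, limited by solubility. Dose giving 50% HR inhibition estimated by polynomial regression.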

Structure (SMILES) | inhibition
CC(=O)N1N=C(c2c(-c3ccccc3)c3cc(Cl)ccc3[nH]c2=O)CC1c1ccc(C(C)(C)C)cc1 (racemic) | inactive
CC(=O)N1N=C(c2c(-c3ccccc3)c3cc(Cl)ccc3[nH]c2=O)CC1c1ccc2c(ccn2C)c1 (racemic) | inactive
CCC(=O)N1N=C(c2c(-c3ccccc3)c3cc(Cl)ccc3[nH]c2=O)CC1c1ccc(Br)cc1 (racemic) | inactive
CCC(=O)N1N=C(c2c(-c3ccccc3)c3cc(Cl)ccc3[nH]c2=O)CC1c1ccc(Cl)cc1 (racemic) | inactive
CCCn1ncc2cc(C3CC(c4c(-c5ccccc5)c5cc(Cl)ccc5[nH]c4=O)=NN3C(C)=O)ccc21 (racemic) | inactive
CCn1cc2cc(-c3ccc(C4CC(c5c(-c6ccccc6)c6cc(Cl)ccc6[nH]c5=O)=NN4C(=O)CCC(=O)O)cc3)ccc2n1 (racemic) | inactive
Cn1ccc2cc(C3CC(c4c(-c5ccccc5)c5cc(Cl)ccc5[nH]c4=O)=NN3C(=O)CCC(=O)O)ccc21 (racemic) | inactive
O=C(O)CCC(=O)N1N=C(c2c(-c3ccccc3)c3cc(Cl)ccc3[nH]c2=O)CC1c1ccc(Br)cc1 (racemic) | inactive

system: BXPC-3; experiment: Antiproliferative activity against human BxPC3 cells at 20 uM after 72 hrs in presence of olaparib by CellTiter-Glo luminescent cell viability assay; format: functional, cell-based; in short: as §1

Structure (SMILES) | Activity
CCn1cc2cc(-c3ccc(C4CC(c5c(-c6ccccc6)c6cc(Cl)ccc6[nH]c5=O)=NN4C(=O)CCC(=O)O)cc3)ccc2n1 (racemic) | Active

system: BXPC-3; experiment: Antiproliferative activity against human BxPC3 cells after 72 hrs in presence of olaparib by CellTiter-Glo luminescent cell viability assay; format: functional, cell-based; in short: as §1

Structure (SMILES) | Activity
CC(=O)N1N=C(c2c(-c3ccccc3)c3cc(Cl)ccc3[nH]c2=O)CC1c1ccc(Cl)cc1 (racemic) | inactive
CCC(=O)N1N=C(c2c(-c3ccccc3)c3cc(Cl)ccc3[nH]c2=O)CC1c1ccc(Br)cc1 (racemic) | inactive
CCC(=O)N1N=C(c2c(-c3ccccc3)c3cc(Cl)ccc3[nH]c2=O)CC1c1ccc(Cl)cc1 (racemic) | inactive
CCCn1ncc2cc(C3CC(c4c(-c5ccccc5)c5cc(Cl)ccc5[nH]c4=O)=NN3C(C)=O)ccc21 (racemic) | inactive
CCn1ccc2cc(C3CC(c4c(-c5ccccc5)c5cc(Cl)ccc5[nH]c4=O)=NN3C(=O)CCC(=O)O)ccc21 (racemic) | inactive
O=C(O)CCC(=O)N1N=C(c2c(-c3ccccc3)c3cc(Cl)ccc3[nH]c2=O)CC1c1ccc(-c2ccc(Br)cc2)cc1 (racemic) | inactive
O=C(O)CCC(=O)N1N=C(c2c(-c3ccccc3)c3cc(Cl)ccc3[nH]c2=O)CC1c1ccc(-c2ccc(F)cc2)cc1 (racemic) | inactive
O=C(O)CCC(=O)N1N=C(c2c(-c3ccccc3)c3cc(Cl)ccc3[nH]c2=O)CC1c1ccc(Br)cc1 (racemic) | inactive
